# Results reported in ChEMBL document CHEMBL1649119, “Daptomycin pharmacokinetics in adult oncology patients with neutropenic fever” (Antimicrob Agents Chemother, 2009).
# What was measured:
# [1] = Volume of distribution at steady state in nonobese human subjects at 4 mg/kg, iv administered as single dose 30 mins infusion; type: ADME, organism-based; parameters: dose 4 mg/kg, route intravenous; details: in vivo, read-out: Vdss
# Homo sapiens [2] = experiment: Unbound clearance in healthy human at 4 mg/kg, iv administered as 30 mins infusion every 24 hrs measured on day 7; type: ADME, organism-based; parameters: dose 4 mg/kg, route intravenous; details: in vivo
# [3] = Cmax in morbidly obese adult human at 4 mg/kg, iv administered as single dose 30 mins infusion; type: ADME, organism-based; parameters: dose 4 mg/kg, route intravenous; details: in vivo
# [4] = Clearance in adult human with hepatic impairment at 6 mg/kg, iv administered as single dose 30 mins infusion; type: ADME, organism-based, Liver; parameters: dose 6 mg/kg, route intravenous; details: in vivo
# [5] = AUC (0 to infinity) in healthy human at 6 mg/kg, iv administered as 30 mins infusion every 24 hrs measured on day 1; type: ADME, organism-based; parameters: time infinity, dose 6 mg/kg, route intravenous; details: plasma
# [6] = Volume of distribution at steady state in moderately obese adult human at 4 mg/kg, iv administered as single dose 30 mins infusion; type: ADME, organism-based; parameters: dose 4 mg/kg, route intravenous; details: in vivo, read-out: Vdss
# [7] = Half life in morbidly obese adult human at 4 mg/kg, iv administered as single dose 30 mins infusion; type: ADME, organism-based; parameters: dose 4 mg/kg, route intravenous; details: in vivo
# [8] = Apparent volume of distribution during terminal phase in healthy human at 4 mg/kg, iv administered as 30 mins infusion every 24 hrs measured on day 7; type: ADME, organism-based; parameters: dose 4 mg/kg, route intravenous; details: in vivo
# Homo sapiens [9] = experiment: Volume of distribution in central compartment in healthy human at 4 mg/kg, iv administered as single dose 30 mins infusion; type: ADME, organism-based; parameters: dose 4 mg/kg, route intravenous; details: in vivo, 0.5 h
# [10] = Half life in old healthy human at 4 mg/kg, iv administered as single dose 30 mins infusion; type: ADME, organism-based; parameters: dose 4 mg/kg, route intravenous; details: in vivo
# [11] = Half life in healthy human at 6 mg/kg, iv administered as 30 mins infusion every 24 hrs measured on day 7; type: ADME, organism-based; parameters: dose 6 mg/kg, route intravenous; details: in vivo
# [12] = AUC (0 to infinity) in healthy human subjects at 12 mg/kg, iv administered as 30 mins infusion every 24 hrs measured on day 14; type: ADME, organism-based; parameters: time infinity, dose 12 mg/kg, route intravenous; details: plasma
# [13] = Cmax in moderately obese adult human at 4 mg/kg, iv administered as single dose 30 mins infusion; type: ADME, organism-based; parameters: dose 4 mg/kg, route intravenous; details: in vivo
# [14] = Unbound fraction in healthy human plasma at 4 mg/kg, iv administered as 30 mins infusion every 24 hrs measured on day 1; type: ADME, organism-based; parameters: dose 4 mg/kg, route intravenous
# [15] = Clearance in healthy human at 8 mg/kg, iv administered as 30 mins infusion every 24 hrs measured on day 14; type: ADME, organism-based; parameters: dose 8 mg/kg, route intravenous; details: in vivo
# [16] = Clearance in healthy human at 8 mg/kg, iv administered as 30 mins infusion every 24 hrs measured on day 7; type: ADME, organism-based; parameters: dose 8 mg/kg, route intravenous; details: in vivo
# [17] = Drug excretion in adult human subjects urine assessed as unchanged drug at 6 mg/kg, iv administered as single dose 30 mins infusion; type: ADME, organism-based; parameters: dose 6 mg/kg, route intravenous; details: read-out: Drug uptake
# [18] = Cmax in adult human subjects at 6 mg/kg, iv administered as single dose 30 mins infusion; type: ADME, organism-based; parameters: dose 6 mg/kg, route intravenous; details: in vivo
# [19] = Apparent volume of distribution during terminal phase in healthy human at 4 mg/kg, iv administered as 30 mins infusion every 24 hrs measured on day 1; type: ADME, organism-based; parameters: dose 4 mg/kg, route intravenous; details: in vivo
# [20] = Clearance in healthy human at 8 mg/kg, iv administered as 30 mins infusion every 24 hrs measured on day 1; type: ADME, organism-based; parameters: dose 8 mg/kg, route intravenous; details: in vivo
# [21] = Half life in nonobese human at 4 mg/kg, iv administered as single dose 30 mins infusion; type: ADME, organism-based; parameters: dose 4 mg/kg, route intravenous; details: in vivo
# [22] = Clearance in old healthy human at 4 mg/kg, iv administered as single dose 30 mins infusion; type: ADME, organism-based; parameters: dose 4 mg/kg, route intravenous; details: in vivo
# [23] = Half life in nonobese adult human at 4 mg/kg, iv administered as single dose 30 mins infusion; type: ADME, organism-based; parameters: dose 4 mg/kg, route intravenous; details: in vivo
# [24] = Cmax in healthy human at 8 mg/kg, iv administered as 30 mins infusion every 24 hrs measured on day 1; type: ADME, organism-based; parameters: dose 8 mg/kg, route intravenous; details: in vivo
# [25] = Clearance in morbidly obese human at 4 mg/kg, iv administered as single dose 30 mins infusion; type: ADME, organism-based; parameters: dose 4 mg/kg, route intravenous; details: in vivo
# [26] = Drug excretion in healthy human urine assessed as unchanged drug at 4 mg/kg, iv administered as single dose 30 mins infusion; type: ADME, organism-based; parameters: dose 4 mg/kg, route intravenous; details: read-out: Drug uptake
# [27] = Apparent volume of distribution during terminal phase in healthy human subjects at 8 mg/kg, iv administered as 30 mins infusion every 24 hrs measured on day 1; type: ADME, organism-based; parameters: dose 8 mg/kg, route intravenous; details: in vivo
# [28] = Volume of distribution at steady state in cancer patient with neutropenic fever at 6 mg/kg, iv administered as 30 mins infusion every 24 hrs; type: ADME, organism-based; parameters: dose 6 mg/kg, route intravenous; details: human, in vivo, read-out: Vdss
# [29] = Half life in healthy human subjects at 8 mg/kg, iv administered as 30 mins infusion every 24 hrs measured on day 4; type: ADME, organism-based; parameters: dose 8 mg/kg, route intravenous; details: in vivo
# Homo sapiens [30] = experiment: Half life in cancer patient with neutropenic fever at 6 mg/kg, iv administered as 30 mins infusion every 24 hrs; type: ADME, organism-based; parameters: dose 6 mg/kg, route intravenous; details: in vivo
# How it was run: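 Patients with neutropenic fever; 6 mg/kg by total body weight, 30-min IV infusion q24h. Plasma drawn predose, end of infusion, and 0.5, 1, 2, 4, 8, 12, 24 h after infusion start; total drug by validated HPLC (linear 1–100 μg/ml). Noncompartmental analysis; λz from terminal-phase regression, t1/2 = 0.693/λz.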
# [31] = AUC (0 to infinity) in healthy human at 4 mg/kg, iv administered as single dose 30 mins infusion; type: ADME, organism-based; parameters: time infinity, dose 4 mg/kg, route intravenous; details: plasma
# [32] = Mean residence time in cancer patient with neutropenic fever at 6 mg/kg, iv administered as 30 mins infusion every 24 hrs; type: ADME, organism-based; parameters: dose 6 mg/kg, route intravenous; details: human, in vivo
# How it was run: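 Patients with neutropenic fever; 6 mg/kg by total body weight, 30-min IV infusion every 24 h; serial plasma sampling predose to 24 h after infusion start. Total plasma drug by validated HPLC; mean residence time from noncompartmental analysis of concentration-time data.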
# [33] = Clearance in healthy human subjects at 12 mg/kg, iv administered as 30 mins infusion every 24 hrs measured on day 14; type: ADME, organism-based; parameters: dose 12 mg/kg, route intravenous; details: in vivo
# [34] = Clearance in healthy human at 6 mg/kg, iv administered as 30 mins infusion every 24 hrs measured on day 1; type: ADME, organism-based; parameters: dose 6 mg/kg, route intravenous; details: in vivo
# [35] = Plasma concentration in cancer patient with neutropenic fever at 6 mg/kg, iv administered as 30 mins infusion every 24 hrs measured after 24 hrs; type: ADME, organism-based; parameters: dose 6 mg/kg, route intravenous; details: human
# How it was run: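 29 adult oncology patients with neutropenic fever received 6 mg/kg (total body weight) daptomycin as a 30-min IV infusion every 24 h. Plasma was sampled predose, at end of infusion, and 0.5, 1, 2, 4, 8, 12 and 24 h after infusion start. Total drug was measured by validated HPLC (linear 1–100 μg/ml, detection limit 1 μg/ml). Tmax was the observed value, analysed noncompartmentally.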
# [36] = Half life in healthy human subjects at 12 mg/kg, iv administered as 30 mins infusion every 24 hrs measured on day 1; type: ADME, organism-based; parameters: dose 12 mg/kg, route intravenous; details: in vivo
# [37] = Mean residence time in adult human subjects at 6 mg/kg, iv administered as single dose 30 mins infusion; type: ADME, organism-based; parameters: dose 6 mg/kg, route intravenous; details: in vivo
# [38] = AUC (0 to infinity) in adult human subjects at 6 mg/kg, iv administered as single dose 30 mins infusion; type: ADME, organism-based; parameters: time infinity, dose 6 mg/kg, route intravenous; details: plasma
# [39] = AUC (0 to infinity) in healthy human subjects at 10 mg/kg, iv administered as 30 mins infusion every 24 hrs measured on day 14; type: ADME, organism-based; parameters: time infinity, dose 10 mg/kg, route intravenous; details: plasma
# [40] = Renal clearance in moderately obese adult human at 4 mg/kg, iv administered as single dose 30 mins infusion; type: ADME, organism-based, Kidney; parameters: dose 4 mg/kg, route intravenous; details: in vivo, read-out: CL_renal (converted)
# [41] = Cmax in healthy human at 8 mg/kg, iv administered as 30 mins infusion every 24 hrs measured on day 14; type: ADME, organism-based; parameters: dose 8 mg/kg, route intravenous; details: in vivo
# [42] = Drug excretion in young healthy human urine assessed as unchanged drug at 4 mg/kg, iv administered as single dose 30 mins infusion; type: ADME, organism-based; parameters: dose 4 mg/kg, route intravenous; details: read-out: Drug uptake
smiles,measurement,setting,value
CCCCCCCCCC(=O)N[C@@H](Cc1c[nH]c2ccccc12)C(=O)N[C@H](CC(N)=O)C(=O)N[C@@H](CC(=O)O)C(=O)N[C@@H]1C(=O)NCC(=O)N[C@@H](CCCN)C(=O)N[C@@H](CC(=O)O)C(=O)N[C@H](C)C(=O)N[C@@H](CC(=O)O)C(=O)NCC(=O)N[C@H](CO)C(=O)N[C@@H]([C@H](C)CC(=O)O)C(=O)N[C@@H](CC(=O)c2ccccc2N)C(=O)O[C@@H]1C,Vd,[1],0.13 L/kg
same,CL,Homo sapiens [2],1.05 mL/min/kg
same,Cmax,[3],67 µg/mL
same,clearance,[4],0.118 mL/min/kg
same,AUC(0-inf),[5],705 µg·h/mL
same,Vd,[6],0.15 L/kg
same,half-life,[7],8.12 h
same,Vd,[8],0.096 L/kg
same,Vd,Homo sapiens [9],3420 mL
same,half-life,[10],11.8 h
same,half-life,[11],8.9 h
same,AUC(0-inf),[12],1290 µg·h/mL
same,Cmax,[13],57.8 µg/mL
same,fraction unbound at 1 day,[14],0.08
same,clearance,[15],0.123 mL/min/kg
same,clearance,[16],0.118 mL/min/kg
same,dose excreted at 0.5 h,[17],39.8%
same,Cmax,[18],118 µg/mL
same,Vd,[19],0.101 L/kg
same,clearance,[20],0.12 mL/min/kg
same,half-life,[21],8.04 h
same,clearance,[22],0.164 mL/min/kg
same,half-life,[23],6.83 h
same,Cmax,[24],116 µg/mL
same,clearance,[25],0.118 mL/min/kg
same,dose excreted at 0.5 h,[26],59.7%
same,Vd,[27],0.103 L/kg
same,Vd,[28],0.18 L/kg
same,half-life,[29],8.3 h
same,t1/2,Homo sapiens [30],8.75 h
same,AUC(0-inf),[31],530 µg·h/mL
same,MRT,[32],11.9 h
same,clearance,[33],0.15 mL/min/kg
same,clearance,[34],0.143 mL/min/kg
same,concentration at 24 h,[35],5.67 µg/mL
same,half-life,[36],7.8 h
same,MRT,[37],12.4 h
same,AUC(0-inf),[38],928 µg·h/mL
same,AUC(0-inf),[39],1080 µg·h/mL
same,CL renal at 0.5 h,[40],0.156 mL/min/kg
same,Cmax,[41],130 µg/mL
same,dose excreted at 0.5 h,[42],42.3%
